We go through two compounds from ChEMBL document CHEMBL5532695, “4-Trifluoromethyl bithiazoles as broad-spectrum antimicrobial agents for virus-related bacterial infections or co-infections” (RSC Med Chem, 2024).

In one data set the target is Phosphatidylinositol 4-kinase beta (Homo sapiens, UniProt Q9UBF8). Description: Inhibition of recombinant full length his tagged PI4KB (unknown origin) incubated for 10 mins in presence of ATP by ADP-glo kinase assay.
Sequence of Phosphatidylinositol 4-kinase beta (Q9UBF8 whole entry): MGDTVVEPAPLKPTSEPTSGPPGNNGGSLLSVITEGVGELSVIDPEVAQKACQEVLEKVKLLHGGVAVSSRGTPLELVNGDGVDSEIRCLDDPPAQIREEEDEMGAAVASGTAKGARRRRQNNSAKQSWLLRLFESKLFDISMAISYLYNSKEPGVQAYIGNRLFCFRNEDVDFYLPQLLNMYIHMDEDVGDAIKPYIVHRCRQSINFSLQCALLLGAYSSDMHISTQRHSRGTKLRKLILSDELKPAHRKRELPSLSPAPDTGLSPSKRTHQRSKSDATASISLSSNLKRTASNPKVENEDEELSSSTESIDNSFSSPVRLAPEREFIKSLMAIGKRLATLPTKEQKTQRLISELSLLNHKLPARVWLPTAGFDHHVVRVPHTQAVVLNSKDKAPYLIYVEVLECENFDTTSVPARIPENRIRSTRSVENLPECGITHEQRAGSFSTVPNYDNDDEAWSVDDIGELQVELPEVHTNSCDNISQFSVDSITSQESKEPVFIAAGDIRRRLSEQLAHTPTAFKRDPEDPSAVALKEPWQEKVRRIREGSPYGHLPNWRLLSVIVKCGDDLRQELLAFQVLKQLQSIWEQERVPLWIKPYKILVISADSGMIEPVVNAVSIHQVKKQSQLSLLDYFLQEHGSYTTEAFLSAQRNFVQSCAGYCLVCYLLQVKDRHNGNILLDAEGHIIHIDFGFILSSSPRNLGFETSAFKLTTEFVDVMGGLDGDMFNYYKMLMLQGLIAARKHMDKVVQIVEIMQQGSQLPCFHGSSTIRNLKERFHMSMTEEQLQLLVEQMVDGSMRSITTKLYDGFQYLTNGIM
Conditions: not given; call rule not given here
A general note: ADP-Glo turns the ADP formed in a reaction into a luminescent signal.
One may read the IC50 as the point on the concentration scale where inhibition reaches its midpoint. For `CC(C)(C)C(=O)Nc1nc(C(F)(F)F)c(-c2csc(Nc3cc(C(=O)O)cc(C(=O)O)c3)n2)s1`, the IC50 entry is given as “Not Active”.

For the compound `COC(=O)c1cc(Nc2nc(-c3sc(NC(=O)C(C)(C)C)nc3C(F)(F)F)cs2)cc(C(F)(F)F)c1`, the IC50 entry is “Not Active”.

System in another data set: not listed separately
The data set can be described thus: Cytotoxicity against human HeLa cells assessed as reduction in cell viability by MTT assay. It is filed as toxicity, cell-based.
Conditions: not given
The method in brief:
(§1)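 MTT viability on HeLa or VeroE6 cells, run in parallel with the antiviral assays. CC50 from variable-slope sigmoidal dose–response regression.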
Background: Tetrazolium assays rely on reduction of a dye to a coloured formazan, in cell work by metabolically active cells.
The term CC50 denotes the concentration giving 50% cytotoxicity. In the case of `CC(C)(C)C(=O)Nc1nc(C(F)(F)F)c(-c2csc(Nc3cc(C(=O)O)cc(C(=O)O)c3)n2)s1`, the half-maximal cytotoxic concentration (CC50) was above 50 µM.

As to `COC(=O)c1cc(Nc2nc(-c3sc(NC(=O)C(C)(C)C)nc3C(F)(F)F)cs2)cc(C(F)(F)F)c1`, the cytotoxic concentration (CC50) is 47.3 µM.

System in a further data set: not listed separately
Description: Cytotoxicity against african green monkey Vero E6 cells assessed as reduction in cell viability by MTT assay. The following applies: chlorocebus sabaeus, Vero E6 cells (Vero C1008). It counts as toxicity, cell-based. A digest of the protocol:
as §1
On to `CC(C)(C)C(=O)Nc1nc(C(F)(F)F)c(-c2csc(Nc3cc(C(=O)O)cc(C(=O)O)c3)n2)s1`, for which the CC50 is above 50 µM.

On to `COC(=O)c1cc(Nc2nc(-c3sc(NC(=O)C(C)(C)C)nc3C(F)(F)F)cs2)cc(C(F)(F)F)c1`, for which the CC50 is above 50 µM.

In the next data set the test system is Bacillus subtilis. Description: Antibacterial activity against Bacillus subtilis ATCC 6633 assessed as reduction in microbial growth measured after 18 hrs by CLSI based broth microdilution method.
Conditions: not given
It is filed as functional. The method in brief:
(§2)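 MIC by CLSI broth microdilution in Mueller–Hinton medium, triplicate. Inoculum 5 × 10^4 CFU per well. Compounds taken up in DMSO (50 mg mL−1 stock) and diluted in medium. Read after 18 h at 35 ± 2 °C.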
In general terms: Broth dilution looks for growth in wells or tubes with falling amounts of substance.
The MIC is the lowest concentration that inhibits growth of the organism. Turning to `CC(C)(C)C(=O)Nc1nc(C(F)(F)F)c(-c2csc(Nc3cc(C(=O)O)cc(C(=O)O)c3)n2)s1`, the MIC is above 32 µg/mL.

Take `COC(=O)c1cc(Nc2nc(-c3sc(NC(=O)C(C)(C)C)nc3C(F)(F)F)cs2)cc(C(F)(F)F)c1`: the MIC is above 32 µg/mL.

Another data set has as its system Enterococcus faecalis. Description: Antibacterial activity against Enterococcus faecalis ATCC 29212 assessed as reduction in microbial growth measured after 18 hrs by CLSI based broth microdilution method. It is filed as functional.
Conditions: not given
A digest of the protocol:
as §2
Turning to `CC(C)(C)C(=O)Nc1nc(C(F)(F)F)c(-c2csc(Nc3cc(C(=O)O)cc(C(=O)O)c3)n2)s1`, the MIC is above 32 µg/mL.

As for `COC(=O)c1cc(Nc2nc(-c3sc(NC(=O)C(C)(C)C)nc3C(F)(F)F)cs2)cc(C(F)(F)F)c1`, the MIC is above 32 µg/mL.

The test system of a further data set is Streptococcus pyogenes. The data set can be described thus: Antibacterial activity against Streptococcus pyogenes ATCC 12344 assessed as reduction in microbial growth measured after 18 hrs by CLSI based broth microdilution method.
Conditions: not given
It is filed as functional. A digest of the protocol: as §2
For `CC(C)(C)C(=O)Nc1nc(C(F)(F)F)c(-c2csc(Nc3cc(C(=O)O)cc(C(=O)O)c3)n2)s1`, the minimal inhibitory concentration (MIC) is above 32 µg/mL.

`COC(=O)c1cc(Nc2nc(-c3sc(NC(=O)C(C)(C)C)nc3C(F)(F)F)cs2)cc(C(F)(F)F)c1`: the MIC is above 32 µg/mL.

The next data set relates to Staphylococcus aureus. Description: Antibacterial activity against Staphylococcus aureus ATCC 25923 assessed as reduction in microbial growth measured after 18 hrs by CLSI based broth microdilution method. It counts as functional.
Conditions: not given
The method in brief: as §2
On to `CC(C)(C)C(=O)Nc1nc(C(F)(F)F)c(-c2csc(Nc3cc(C(=O)O)cc(C(=O)O)c3)n2)s1`, for which the MIC is above 32 µg/mL.

On to `COC(=O)c1cc(Nc2nc(-c3sc(NC(=O)C(C)(C)C)nc3C(F)(F)F)cs2)cc(C(F)(F)F)c1`, for which the minimum inhibitory concentration (MIC) is above 32 µg/mL.

A further data set concerns Escherichia coli. Description: Synergistic antibacterial activity against Escherichia coli CCUGT incubated for 18 to 24 hrs in presence of colistin by broth microdilution method. It is filed as functional. The note with it: time 18-24 hrs.
As for `CC(C)(C)C(=O)Nc1nc(C(F)(F)F)c(-c2csc(Nc3cc(C(=O)O)cc(C(=O)O)c3)n2)s1`, the MAC is above 64 µg/mL.

Turning to `COC(=O)c1cc(Nc2nc(-c3sc(NC(=O)C(C)(C)C)nc3C(F)(F)F)cs2)cc(C(F)(F)F)c1`, the MAC is above 64 µg/mL.

Another data set concerns Klebsiella pneumoniae. The data set can be described thus: Synergistic antibacterial activity against Klebsiella pneumoniae ATCC 13833 incubated for 18 to 24 hrs in presence of colistin by broth microdilution method. It is filed as functional. The note with it: time 18-24 hrs.
`CC(C)(C)C(=O)Nc1nc(C(F)(F)F)c(-c2csc(Nc3cc(C(=O)O)cc(C(=O)O)c3)n2)s1`: the MAC was above 64 µg/mL.

As to `COC(=O)c1cc(Nc2nc(-c3sc(NC(=O)C(C)(C)C)nc3C(F)(F)F)cs2)cc(C(F)(F)F)c1`, the MAC is above 64 µg/mL.

For the next data set, the system named is Acinetobacter baumannii. Description: Synergistic antibacterial activity against Acinetobacter baumannii ATCC 17978 incubated for 18 to 24 hrs in presence of colistin by broth microdilution method. It counts as functional. The following applies: time 18-24 hrs.
`CC(C)(C)C(=O)Nc1nc(C(F)(F)F)c(-c2csc(Nc3cc(C(=O)O)cc(C(=O)O)c3)n2)s1`: the MAC is above 64 µg/mL.

In the case of `COC(=O)c1cc(Nc2nc(-c3sc(NC(=O)C(C)(C)C)nc3C(F)(F)F)cs2)cc(C(F)(F)F)c1`, the MAC was above 64 µg/mL.

Another data set deals with Pseudomonas aeruginosa. Description: Synergistic antibacterial activity against Pseudomonas aeruginosa ATCC 27853 incubated for 18 to 24 hrs in presence of colistin by broth microdilution method. The note with it: time 18-24 hrs. It is filed as functional.
On to `CC(C)(C)C(=O)Nc1nc(C(F)(F)F)c(-c2csc(Nc3cc(C(=O)O)cc(C(=O)O)c3)n2)s1`, for which the MAC was above 64 µg/mL.

For the compound `COC(=O)c1cc(Nc2nc(-c3sc(NC(=O)C(C)(C)C)nc3C(F)(F)F)cs2)cc(C(F)(F)F)c1`, the MAC is above 64 µg/mL.

For another data set, the system named is rhinovirus A16.
Test: not given
The note with it: hela.
On to `CC(C)(C)C(=O)Nc1nc(C(F)(F)F)c(-c2csc(Nc3cc(C(=O)O)cc(C(=O)O)c3)n2)s1`, for which the half-maximal inhibitory concentration (IC50) entry is “Not Active”.

The test system of another data set is Zika virus.
Test: not given
The note with it: vero e6.
With `CC(C)(C)C(=O)Nc1nc(C(F)(F)F)c(-c2csc(Nc3cc(C(=O)O)cc(C(=O)O)c3)n2)s1`, the IC50 entry is reported as “Not Active”.

The next data set relates to rhinovirus A16. The data set can be described thus: microbe, parasite or virus in culture. The following applies: Rhinovirus A, HeLa, 48 h.
Turning to `COC(=O)c1cc(Nc2nc(-c3sc(NC(=O)C(C)(C)C)nc3C(F)(F)F)cs2)cc(C(F)(F)F)c1`, the concentration for half-maximal inhibition (IC50) came out at 0.25 µM.

The next data set deals with enterovirus D68. The data set can be described thus: microbe, parasite or virus in culture. The note with it: Enterovirus D, HeLa, 48 h.
`CC(C)(C)C(=O)Nc1nc(C(F)(F)F)c(-c2csc(Nc3cc(C(=O)O)cc(C(=O)O)c3)n2)s1` registered an IC50 of 12.3 µM.

On to `COC(=O)c1cc(Nc2nc(-c3sc(NC(=O)C(C)(C)C)nc3C(F)(F)F)cs2)cc(C(F)(F)F)c1`, for which the half-inhibitory concentration (IC50) is 2.01 µM.

The next data set has as its system Zika virus. The data set can be described thus: microbe, parasite or virus in culture. The note with it: Vero C1008, 72 h.
As for `COC(=O)c1cc(Nc2nc(-c3sc(NC(=O)C(C)(C)C)nc3C(F)(F)F)cs2)cc(C(F)(F)F)c1`, half-maximal inhibition (IC50) was put at 6.13 µM.
